Columns and labels:
Set-up in all cases: dose 5 mg/kg, dosed compound name [14C]CS-1036, route oral
Conditions in all cases: in vivo
[1] = system: Cerebellum; test: Drug uptake in albino F344/DuCrlCrlj rat cerebellum assessed as ng equivalent of CS-1036 at 5 mg/kg, po after 24 hrs by liquid scintillation counting; assay type: ADME, organism-based
[2] = system: Heart; test: Drug uptake in albino F344/DuCrlCrlj rat heart at 5 mg/kg, po after 24 hrs by liquid scintillation counting; assay type: ADME, organism-based
[3] = Drug uptake in albino F344/DuCrlCrlj rat eyeball assessed as ng equivalent of CS-1036 at 5 mg/kg, po after 1 hr by liquid scintillation counting; assay type: ADME, organism-based
[4] = system: Zone of skin; test: Drug uptake in albino F344/DuCrlCrlj rat skin assessed as ng equivalent of CS-1036 at 5 mg/kg, po after 336 hrs by liquid scintillation counting; assay type: ADME, organism-based
[5] = system: Heart; test: Drug uptake in albino F344/DuCrlCrlj rat heart at 5 mg/kg, po after 168 hrs by liquid scintillation counting; assay type: ADME, organism-based
[6] = system: Liver; test: Drug uptake in albino F344/DuCrlCrlj rat liver assessed as ng equivalent of CS-1036 at 5 mg/kg, po after 72 hrs by liquid scintillation counting; assay type: ADME, organism-based
[7] = system: Blood; test: Drug uptake in albino F344/DuCrlCrlj rat blood assessed as ng equivalent of CS-1036 at 5 mg/kg, po after 8 hrs by liquid scintillation counting; assay type: ADME, organism-based
How it was run: (§1)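 Male F344/DuCrlCrlj rats (159–167 g; n = 3 per time point) received a single oral dose of [14C]CS-1036 at 5 mg/kg. Blood was taken from the abdominal aorta at 1, 4, 8, 24, 72, 168 and 336 h. Radioactivity was counted by LSC with external-standard efficiency correction. Results were converted to ng equivalent of CS-1036/ml using specific activity and sample volume, and reported as mean + S.D.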

[8] = system: Adrenal gland; test: Drug uptake in albino F344/DuCrlCrlj rat adrenal gland assessed as ng equivalent of CS-1036 at 5 mg/kg, po after 24 hrs by liquid scintillation counting; assay type: ADME, organism-based
[9] = system: Lung; test: Drug uptake in albino F344/DuCrlCrlj rat lung at 5 mg/kg, po after 168 hrs by liquid scintillation counting; assay type: ADME, organism-based
[10] = system: Cerebrum; test: Drug uptake in albino F344/DuCrlCrlj rat cerebrum at 5 mg/kg, po after 24 hrs by liquid scintillation counting; assay type: ADME, organism-based
How it was run: (§2)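 Single oral [14C]CS-1036 at 5 mg/kg was given to male rats (159–167 g; n = 3). Cerebrum was collected after aortic bleeding at 1, 4, 8, 24, 72, 168 or 336 h, weighed, and homogenized in 2 volumes of saline. A 0.5 ml aliquot was solubilized in Soluene-350 and counted by LSC with external-standard correction. Results are in ng equivalent/g tissue from specific activity and sample weight.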

[11] = system: Aorta; test: Drug uptake in albino F344/DuCrlCrlj rat aorta at 5 mg/kg, po after 168 hrs by liquid scintillation counting; assay type: ADME, organism-based
[12] = system: Cerebrum; test: Drug uptake in albino F344/DuCrlCrlj rat cerebrum at 5 mg/kg, po after 72 hrs by liquid scintillation counting; assay type: ADME, organism-based; how it was run: as §2
[13] = Drug uptake in albino F344/DuCrlCrlj rat testis assessed as ng equivalent of CS-1036 at 5 mg/kg, po after 8 hrs by liquid scintillation counting; assay type: ADME, organism-based
[14] = Drug uptake in albino F344/DuCrlCrlj rat bone marrow assessed as ng equivalent of CS-1036 at 5 mg/kg, po after 336 hrs by liquid scintillation counting; assay type: ADME, organism-based
[15] = system: Zone of skin; test: Drug uptake in albino F344/DuCrlCrlj rat skin at 5 mg/kg, po after 168 hrs by liquid scintillation counting; assay type: ADME, organism-based
[16] = Drug uptake in albino F344/DuCrlCrlj rat eyeball at 5 mg/kg, po after 1 hr by liquid scintillation counting; assay type: ADME, organism-based
[17] = Drug uptake in albino F344/DuCrlCrlj rat epididymis assessed as ng equivalent of CS-1036 at 5 mg/kg, po after 336 hrs by liquid scintillation counting; assay type: ADME, organism-based
[18] = Drug uptake in albino F344/DuCrlCrlj rat brown fat assessed as ng equivalent of CS-1036 at 5 mg/kg, po after 4 hrs by liquid scintillation counting; assay type: ADME, organism-based, Brown adipose tissue
[19] = system: Liver; test: Drug uptake in albino F344/DuCrlCrlj rat liver assessed as ng equivalent of CS-1036 at 5 mg/kg, po after 24 hrs by liquid scintillation counting; assay type: ADME, organism-based
[20] = Drug uptake in albino F344/DuCrlCrlj rat fat at 5 mg/kg, po after 8 hrs by liquid scintillation counting; assay type: ADME, organism-based, Adipose tissue
How it was run: (§3)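 Male F344/DuCrlCrlj rats (bought at 7 weeks, acclimatized 5–6 days; 159–167 g; n = 3 per time point) received a single oral dose of [14C]CS-1036 at 5 mg/kg. White adipose tissue was collected after abdominal aortic bleeding at 1, 4, 8, 24, 72, 168 or 336 h. Samples were counted by LSC with external-standard efficiency correction. Results were converted to ng equivalents per g from specific activity and sample weight.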

[21] = system: Aorta; test: Drug uptake in albino F344/DuCrlCrlj rat aorta at 5 mg/kg, po after 1 hr by liquid scintillation counting; assay type: ADME, organism-based
[22] = system: Zone of skin; test: Drug uptake in albino F344/DuCrlCrlj rat skin assessed as ng equivalent of CS-1036 at 5 mg/kg, po after 1 hr by liquid scintillation counting; assay type: ADME, organism-based
[23] = system: Adrenal gland; test: Drug uptake in albino F344/DuCrlCrlj rat adrenal gland assessed as ng equivalent of CS-1036 at 5 mg/kg, po after 72 hrs by liquid scintillation counting; assay type: ADME, organism-based
[24] = system: Lung; test: Drug uptake in albino F344/DuCrlCrlj rat lung assessed as ng equivalent of CS-1036 at 5 mg/kg, po after 168 hrs by liquid scintillation counting; assay type: ADME, organism-based
[25] = system: Large intestine; test: Drug uptake in albino F344/DuCrlCrlj rat large intestine at 5 mg/kg, po after 24 hrs by liquid scintillation counting; assay type: ADME, organism-based
[26] = system: Heart; test: Drug uptake in albino F344/DuCrlCrlj rat heart at 5 mg/kg, po after 72 hrs by liquid scintillation counting; assay type: ADME, organism-based
[27] = Drug uptake in albino F344/DuCrlCrlj rat brown fat at 5 mg/kg, po after 8 hrs by liquid scintillation counting; assay type: ADME, organism-based, Brown adipose tissue
[28] = system: Blood; test: Drug uptake in albino F344/DuCrlCrlj rat blood at 5 mg/kg, po after 168 hrs by liquid scintillation counting; assay type: ADME, organism-based; how it was run: as §1
[29] = system: Stomach; test: Drug uptake in albino F344/DuCrlCrlj rat stomach at 5 mg/kg, po after 336 hrs by liquid scintillation counting; assay type: ADME, organism-based
[30] = system: Cerebellum; test: Drug uptake in albino F344/DuCrlCrlj rat cerebellum assessed as ng equivalent of CS-1036 at 5 mg/kg, po after 168 hrs by liquid scintillation counting; assay type: ADME, organism-based
[31] = system: Cerebellum; test: Drug uptake in albino F344/DuCrlCrlj rat cerebellum at 5 mg/kg, po after 8 hrs by liquid scintillation counting; assay type: ADME, organism-based
[32] = Drug uptake in albino F344/DuCrlCrlj rat fat assessed as ng equivalent of CS-1036 at 5 mg/kg, po after 8 hrs by liquid scintillation counting; assay type: ADME, organism-based, Adipose tissue; how it was run: as §3
[33] = Drug uptake in albino F344/DuCrlCrlj rat fat at 5 mg/kg, po after 24 hrs by liquid scintillation counting; assay type: ADME, organism-based, Adipose tissue; how it was run: as §3

Compound `C[C@H]1O[C@@H](O[C@H]2[C@H](O)[C@@H](O)[C@@H](O[14C@H]3[14C@H](O)[14CH2]N[14C@@H]3[14CH2]O)O[C@@H]2CO)[C@H](O)[C@@H](O)[C@@H]1O` has a Radiolabel recovery [1] of 2.3 ngequiv/g, a Radiolabel recovery [2] of 41.7 ngequiv/g and a Radiolabel recovery [3] of 3.2 ngequiv/g. It also gave a Radiolabel recovery [4] of 16.4 ngequiv/g, a Radiolabel recovery [5] of 13.8 ngequiv/g and a Radiolabel recovery [6] of 629 ngequiv/g. It also gave a Radiolabel recovery [7] of 6.5 ngequiv/ml, a Radiolabel recovery [8] of 20.2 ngequiv/g and a Radiolabel recovery [9] of 17.2 ngequiv/g. It also gave a Radiolabel recovery [10] of 19.3 ngequiv/g, a Radiolabel recovery [11] of 18.1 ngequiv/g and a Radiolabel recovery [12] of 8.91 ngequiv/g. For the same compound, the Radiolabel recovery [13] was 24.1 ngequiv/g, the Radiolabel recovery [14] was 11.4 ngequiv/g and the Radiolabel recovery [15] was 53.3 ngequiv/g. It also gave a Radiolabel recovery [16] of 17.7 ngequiv/g, a Radiolabel recovery [17] of 3.3 ngequiv/g and a Radiolabel recovery [18] of 2.5 ngequiv/g. For the same compound, the Radiolabel recovery [19] was 37 ngequiv/g, the Radiolabel recovery [20] was 14 ngequiv/g and the Radiolabel recovery [21] was 50.6 ngequiv/g. The Radiolabel recovery [22] was 2.2 ngequiv/g, the Radiolabel recovery [23] was 30.3 ngequiv/g and the Radiolabel recovery [24] was 8.2 ngequiv/g. It also gave a Radiolabel recovery [25] of 299 ngequiv/g, a Radiolabel recovery [26] of 27.5 ngequiv/g and a Radiolabel recovery [27] of 28.9 ngequiv/g. For the same compound, the Radiolabel recovery [28] was 8.55 ngequiv/ml, the Radiolabel recovery [29] was 11.9 ngequiv/g and the Radiolabel recovery [30] was 3.37 ngequiv/g. The Radiolabel recovery [31] was 8.3 ngequiv/g, the Radiolabel recovery [32] was 4.6 ngequiv/g and the Radiolabel recovery [33] was 82.9 ngequiv/g.

From ChEMBL document CHEMBL3526002, “Tissue distribution and identification of radioactivity components at elimination phase after oral administration of [¹⁴C]CS-1036, an α-amylase inhibitor, to rats” (Drug Metab Dispos, 2013)
